Source: ChEMBL document CHEMBL4433246, “Synthesis and Optimization of Kv7 (KCNQ) Potassium Channel Agonists: The Role of Fluorines in Potency and Selectivity” (ACS Med Chem Lett, 2019)

What was measured:
[1] = molecular target: Voltage-gated potassium channel, KQT; KCNQ2(Kv7.2)/KCNQ3(Kv7.3) (Homo sapiens) (UniProt O43526+O43525); assay: Agonist activity at human Kv7.2/Kv7.3 expressed in HEK293 cells assessed as drug concentration that doubles the conductance at voltage leading to 15% channel activation at holding potential of at -80 mV by whole cell patch clamp electrophysiology assay; assay type: cell-based
Summary of the method: (§1)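 High-throughput automated electrophysiology on an IonWorks Barracuda platform using HEK293 cells expressing the human channel. Ten-point concentration–response curves were run. EC2x is the agonist concentration that doubles conductance at the voltage giving 15% channel activation. Values come from 2–5 individual assay determinations and are given as mean ± SD. The reference agonist was run in 6–431 repeats.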

Homo sapiens = organism: Homo sapiens; assay: Selectivity index, ratio of EC2x for human Kv7.4/5 expressed in HEK293 cells to EC2x for EC2x for human Kv7.2/3 expressed in HEK293 cells; assay type: cell-based
Summary of the method: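 Selectivity index calculated as EC2x(Kv7.4/Kv7.5) divided by EC2x(Kv7.2/Kv7.3). Both EC2x values came from IonWorks Barracuda automated electrophysiology in HEK293 cells, using 10-point concentration curves and the doubled-conductance definition at 15% activation voltage.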

[2] = molecular target: T1, Potassium voltage-gated channel subfamily KQT member 4 (Homo sapiens) (UniProt P56696); assay: Agonist activity at human Kv7.4 expressed in HEK293 cells assessed as drug concentration that doubles the conductance at voltage leading to 15% channel activation at holding potential of at -80 mV by whole cell patch clamp electrophysiology assay; assay type: cell-based; summary of the method: as §1
T1 sequence (whole entry): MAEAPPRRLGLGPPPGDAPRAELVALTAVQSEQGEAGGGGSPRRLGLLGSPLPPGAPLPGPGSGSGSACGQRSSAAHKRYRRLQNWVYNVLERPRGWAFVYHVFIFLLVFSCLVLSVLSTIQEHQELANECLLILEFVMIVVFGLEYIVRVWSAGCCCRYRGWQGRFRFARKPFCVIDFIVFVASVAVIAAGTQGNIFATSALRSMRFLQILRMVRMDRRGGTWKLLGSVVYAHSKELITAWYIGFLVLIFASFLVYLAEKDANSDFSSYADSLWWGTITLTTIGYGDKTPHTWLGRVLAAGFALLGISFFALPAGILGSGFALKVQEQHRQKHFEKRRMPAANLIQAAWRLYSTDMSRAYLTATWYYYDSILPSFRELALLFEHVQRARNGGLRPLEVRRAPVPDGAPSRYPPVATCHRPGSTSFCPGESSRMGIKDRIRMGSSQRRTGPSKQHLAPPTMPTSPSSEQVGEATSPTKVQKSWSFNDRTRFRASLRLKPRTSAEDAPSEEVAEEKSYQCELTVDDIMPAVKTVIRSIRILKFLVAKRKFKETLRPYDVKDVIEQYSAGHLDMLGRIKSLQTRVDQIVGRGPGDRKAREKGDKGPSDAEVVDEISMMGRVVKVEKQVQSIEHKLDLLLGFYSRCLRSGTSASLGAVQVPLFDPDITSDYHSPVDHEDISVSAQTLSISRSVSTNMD

[3] = molecular target: KCNQ4/KCNQ5 (Homo sapiens) (UniProt Q9NR82+P56696); assay: Agonist activity at human Kv7.4/Kv7.5 expressed in HEK293 cells assessed as drug concentration that doubles the conductance at voltage leading to 15% channel activation at holding potential of at -80 mV by whole cell patch clamp electrophysiology assay; assay type: cell-based; summary of the method: as §1
[4] = molecular target: Voltage-gated potassium channel KCNQ3/KCNQ5 (Homo sapiens) (UniProt O43525+Q9NR82); assay: Agonist activity at human Kv7.3/Kv7.5 expressed in HEK293 cells assessed as drug concentration that doubles the conductance at voltage leading to 15% channel activation at holding potential of at -80 mV by whole cell patch clamp electrophysiology assay; assay type: cell-based; summary of the method: as §1
[5] = molecular target: Voltage-gated potassium channel, KQT; KCNQ2(Kv7.2)/KCNQ3(Kv7.3) (Homo sapiens, UniProt O43525+O43526); assay: Agonist activity at human Kv7.2/Kv7.3 expressed in CHO cells at holding potential of at -85 mV by whole cell patch clamp electrophysiology assay; assay type: cell-based
[6] = Half life in human liver microsomes; assay type: ADME, Microsome
Summary of the method: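 Stability was measured by incubation with pooled human liver microsomes. Half-life is reported in minutes.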

Chain of Voltage-gated potassium channel, KQT; KCNQ2(Kv7.2)/KCNQ3(Kv7.3) (O43526 whole entry): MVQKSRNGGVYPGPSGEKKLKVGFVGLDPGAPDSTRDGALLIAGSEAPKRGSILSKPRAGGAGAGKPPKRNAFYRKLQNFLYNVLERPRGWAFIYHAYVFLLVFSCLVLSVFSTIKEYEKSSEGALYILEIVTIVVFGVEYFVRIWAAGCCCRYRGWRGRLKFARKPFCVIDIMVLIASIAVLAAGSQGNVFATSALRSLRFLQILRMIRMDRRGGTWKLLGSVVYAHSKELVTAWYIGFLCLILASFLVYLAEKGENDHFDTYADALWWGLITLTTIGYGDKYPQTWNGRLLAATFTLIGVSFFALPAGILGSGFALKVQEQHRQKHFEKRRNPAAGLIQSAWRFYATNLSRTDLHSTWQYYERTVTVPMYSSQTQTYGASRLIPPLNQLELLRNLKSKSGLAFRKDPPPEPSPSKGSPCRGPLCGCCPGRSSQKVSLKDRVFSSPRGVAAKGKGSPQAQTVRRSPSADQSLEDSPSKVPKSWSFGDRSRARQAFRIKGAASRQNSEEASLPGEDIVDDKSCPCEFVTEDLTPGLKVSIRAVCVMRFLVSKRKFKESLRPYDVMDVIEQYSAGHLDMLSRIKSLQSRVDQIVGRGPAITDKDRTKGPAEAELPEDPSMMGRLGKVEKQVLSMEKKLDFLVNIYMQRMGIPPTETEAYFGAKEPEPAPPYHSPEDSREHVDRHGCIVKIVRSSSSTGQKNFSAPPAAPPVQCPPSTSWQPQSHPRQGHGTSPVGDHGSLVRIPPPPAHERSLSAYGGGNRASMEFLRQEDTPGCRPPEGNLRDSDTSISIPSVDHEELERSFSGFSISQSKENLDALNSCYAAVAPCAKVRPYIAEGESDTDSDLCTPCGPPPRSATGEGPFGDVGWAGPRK
Chain of Voltage-gated potassium channel, KQT; KCNQ2(Kv7.2)/KCNQ3(Kv7.3) (O43525 whole entry): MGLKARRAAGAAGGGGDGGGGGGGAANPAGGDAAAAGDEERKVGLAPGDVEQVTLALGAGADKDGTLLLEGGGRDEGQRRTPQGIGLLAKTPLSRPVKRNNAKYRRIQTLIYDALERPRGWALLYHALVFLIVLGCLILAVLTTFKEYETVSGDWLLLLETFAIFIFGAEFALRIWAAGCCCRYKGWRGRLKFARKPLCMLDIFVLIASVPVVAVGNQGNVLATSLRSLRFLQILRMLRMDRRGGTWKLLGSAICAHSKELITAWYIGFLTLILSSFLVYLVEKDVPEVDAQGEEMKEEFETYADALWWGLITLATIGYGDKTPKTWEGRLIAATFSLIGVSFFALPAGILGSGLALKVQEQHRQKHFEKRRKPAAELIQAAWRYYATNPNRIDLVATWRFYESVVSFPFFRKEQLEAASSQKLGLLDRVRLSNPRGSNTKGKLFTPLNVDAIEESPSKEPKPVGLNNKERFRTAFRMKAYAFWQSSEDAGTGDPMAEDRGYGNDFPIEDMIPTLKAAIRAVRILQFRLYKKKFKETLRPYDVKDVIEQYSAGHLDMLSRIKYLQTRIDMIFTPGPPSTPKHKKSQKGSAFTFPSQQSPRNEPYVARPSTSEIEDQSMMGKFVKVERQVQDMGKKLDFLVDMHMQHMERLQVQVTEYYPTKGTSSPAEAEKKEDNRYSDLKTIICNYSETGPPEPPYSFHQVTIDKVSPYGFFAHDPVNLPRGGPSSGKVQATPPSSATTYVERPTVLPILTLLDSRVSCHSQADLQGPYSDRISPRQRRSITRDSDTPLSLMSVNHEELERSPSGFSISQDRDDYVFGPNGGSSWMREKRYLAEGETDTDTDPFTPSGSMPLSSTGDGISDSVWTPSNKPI

Compound | EC2 [1] | Selectivity Index (Homo sapiens) | EC2 [2] | EC2 [3] | EC2 [4] | EC50 [5] | half-life [6]
Nc1c(F)c(NCc2ccc(C(F)(F)F)cc2F)cc(F)c1NC(=O)OC1CC1 | 1.47 µM | > 7 | 0.55 µM | > 10 µM | > 10 µM | – | –
CCOC(=O)Nc1ccc(NCc2ccc(F)cc2)nc1N | 2 µM | 1.8 | 5.62 µM | 3.5 µM | 1.58 µM | – | –
Nc1c(NC(=O)OC2CC2)ccc(NCc2ncc(C(F)(F)F)cc2F)c1F | 1.39 µM | > 7 | > 10 µM | > 10 µM | > 10 µM | – | –
Nc1c(NC(=O)OC2CC2)ccc(NCc2ccc(C(F)(F)F)cc2F)c1F | 0.59 µM | 0.6 | 0.21 µM | 0.35 µM | 0.47 µM | – | –
CCOC(=O)Nc1ccc(NCc2ccc(C(F)(F)F)cn2)c(F)c1N | 0.66 µM | 0.9 | 0.85 µM | 0.59 µM | 0.79 µM | – | –
Nc1c(F)c(NCc2ncc(C(F)(F)F)cc2F)cc(F)c1NC(=O)OC1CC1 | 1 µM | > 10 | > 10 µM | > 10 µM | > 10 µM | – | –
Nc1c(NC(=O)OC2CC2)cc(F)c(NCc2ncc(C(F)(F)F)cc2F)c1F | > 10 µM | – | > 10 µM | > 10 µM | > 10 µM | – | –
CCOC(=O)Nc1ccc(NCc2ccc(F)cc2)c(F)c1N | – | – | – | – | – | 600 nM | –
CCOC(=O)Nc1ccc(NCc2cccc(C(F)(F)F)c2)c(F)c1N | 0.14 µM | 4.7 | 0.4 µM | 0.66 µM | 0.2 µM | – | –
Nc1c(F)c(NCc2ccc(C(F)(F)F)cc2F)c(F)c(F)c1NC(=O)OC1CC1 | > 10 µM | – | > 10 µM | > 10 µM | > 10 µM | – | –
CCOC(=O)Nc1ccc(NCc2ccc(F)cc2)cc1N [EZOGABINE] | 0.33 µM | – | – | – | 0.34 µM | – | 970 min
CCOC(=O)Nc1ccc(NCc2ccc(C(F)(F)F)cc2F)c(F)c1N | 0.18 µM | 1.7 | 0.11 µM | 0.3 µM | 0.34 µM | – | –
Nc1c(NC(=O)OC2CC2)ccc(NCc2ccc(C(F)(F)F)cn2)c1F | 0.79 µM | 1.2 | 0.9 µM | 0.96 µM | 0.72 µM | – | –
CCOC(=O)Nc1ccc(NCc2ccc(C(F)(F)F)cc2)c(F)c1N | 0.26 µM | 0.3 | 0.1 µM | 0.09 µM | 0.29 µM | – | 344 min
CCOC(=O)Nc1ccc(NCc2cccc(S(F)(F)(F)(F)F)c2)c(F)c1N | 0.36 µM | 1.8 | 0.65 µM | 0.65 µM | 0.21 µM | – | –
Nc1c(NC(=O)OC2CC2)ccc(NCc2ccc(C(F)(F)F)cc2)c1F | 0.11 µM | 2.5 | 0.38 µM | 0.28 µM | 0.23 µM | – | –
Nc1c(NC(=O)OC2CC2)ccc(NCc2ccc(C(F)(F)F)nc2)c1F | 0.71 µM | 1.9 | 1.13 µM | 1.36 µM | 0.69 µM | – | –
CCOC(=O)Nc1cc(F)c(NCc2ccc(C(F)(F)F)cc2)cc1N | 1.26 µM | > 7 | 4.65 µM | > 10 µM | > 10 µM | – | –
Nc1c(NC(=O)OC2CC2)cc(F)c(NCc2ccc(C(F)(F)F)cc2F)c1F | 0.93 µM | > 10 | > 10 µM | > 10 µM | > 10 µM | – | 76 min
CCOC(=O)Nc1ccc(NCc2ccc(C(F)(F)F)nc2)c(F)c1N | 0.61 µM | 2.1 | 0.95 µM | 1.27 µM | 0.69 µM | – | 406 min
CC(C)OC(=O)Nc1ccc(NCc2ccc(C(F)(F)F)cc2)c(F)c1N | 0.16 µM | 31 | 0.19 µM | 4.98 µM | 0.16 µM | – | 451 min
CCOC(=O)Nc1ccc(NCc2ccc(C(F)(F)F)c(C#N)n2)c(F)c1N | 1.6 µM | 1.5 | 2.17 µM | 2.33 µM | 1.3 µM | – | –
CCOC(=O)Nc1cc(C(F)(F)F)c(NCc2ccc(C(F)(F)F)cc2)c(F)c1N | > 10 µM | – | > 10 µM | > 10 µM | > 10 µM | – | –
